Converted amounts (≈) assume the structure as drawn.
Columns and labels:
A-431 [1] = test: Antiproliferative activity against human A-431 cells assessed as reduction in cell growth incubated for 72 hrs by MTT assay; assay type: functional, cell-based; conditions: A-431, 72 h
SNB-75 [2] = test: Antiproliferative activity against human SNB-75 cells assessed as reduction in cell growth at 100 uM incubated for 72 hrs by MTT assay relative to control; assay type: functional
DU-145 [3] = test: Antiproliferative activity against human DU-145 cells assessed as reduction in cell growth at 100 uM incubated for 72 hrs by MTT assay relative to control; assay type: functional
MDA-MB-231 [4] = test: Antiproliferative activity against human MDA-MB-231 cells assessed as reduction in cell growth at 100 uM incubated for 72 hrs by MTT assay relative to control; assay type: functional
B16-F10 [5] = test: Antiproliferative activity against mouse B16-F10 cells assessed as reduction in cell growth at 100 uM incubated for 72 hrs by MTT assay relative to control; assay type: functional
MDA-MB-435 [6] = test: Antiproliferative activity against human MDA-MB-435 cells assessed as reduction in cell growth incubated for 72 hrs by MTT assay; assay type: functional, cell-based; conditions: MDA-MB-435, 72 h
IGROV-1 [7] = test: Antiproliferative activity against human IGROV-1 cells assessed as reduction in cell growth incubated for 3 days by trypan blue exclusion assay; assay type: functional, cell-based; conditions: IGROV-1, 72 h
In short: (§1)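 Ovarian lines grown in RPMI-1640 glutaMAX with 10% FBS, 5% CO2, 37°C. Cells seeded at 20 000 cells/well in 24-well plates and exposed to 0, 1, 10, 20, 30 or 50 μg/mL for 7 days. Viable cells were counted daily by trypan blue exclusion. At least three independent experiments in triplicate; mean ± standard deviation.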

MDA-MB-435 [8] = test: Antiproliferative activity against human MDA-MB-435 cells assessed as reduction in cell growth at 100 uM incubated for 72 hrs by MTT assay relative to control; assay type: functional
IGROV-1 [9] = test: Antiproliferative activity against human IGROV-1 cells assessed as reduction in cell growth incubated for 7 days by trypan blue exclusion assay; assay type: functional, cell-based; conditions: IGROV-1, 168 h; in short: as §1
Huh-7 [10] = test: Antiproliferative activity against human HuH-7 cells assessed as reduction in cell growth at 100 uM incubated for 72 hrs by MTT assay relative to control; assay type: functional
SK-OV-3 [11] = test: Antiproliferative activity against human SK-OV-3 cells assessed as reduction in cell growth incubated for 4 days by trypan blue exclusion assay; assay type: functional, cell-based; conditions: SK-OV-3, 96 h; in short: as §1
Caco-2 [12] = test: Antiproliferative activity against human CaCo-2 cells assessed as reduction in cell growth at 100 uM incubated for 72 hrs by MTT assay relative to control; assay type: functional
MDA-MB-231 [13] = test: Antiproliferative activity against human MDA-MB-231 cells assessed as reduction in cell growth incubated for 72 hrs by MTT assay; assay type: functional, cell-based; conditions: MDA-MB-231, 72 h
B16-F10 [14] = test: Antiproliferative activity against mouse B16-F10 cells assessed as reduction in cell growth incubated for 72 hrs by MTT assay; assay type: functional, cell-based; conditions: B16-F10, 72 h
SK-OV-3 [15] = test: Antiproliferative activity against human SK-OV-3 cells assessed as reduction in cell growth incubated for 3 days by trypan blue exclusion assay; assay type: functional, cell-based; conditions: SK-OV-3, 72 h; in short: as §1
DU-145 [16] = test: Antiproliferative activity against human DU-145 cells assessed as reduction in cell growth incubated for 72 hrs by MTT assay; assay type: functional, cell-based; conditions: DU-145, 72 h
Caco-2 [17] = test: Antiproliferative activity against human CaCo-2 cells assessed as reduction in cell growth incubated for 72 hrs by MTT assay; assay type: functional, cell-based; conditions: Caco-2, 72 h
C6 [18] = test: Antiproliferative activity against rat C6 cells assessed as reduction in cell growth incubated for 72 hrs by MTT assay; assay type: functional, cell-based; conditions: C6, 72 h
SK-OV-3 [19] = test: Antiproliferative activity against human SK-OV-3 cells assessed as reduction in cell growth incubated for 7 days by trypan blue exclusion assay; assay type: functional, cell-based; conditions: SK-OV-3, 168 h; in short: as §1
SNB-75 [20] = test: Antiproliferative activity against human SNB-75 cells assessed as reduction in cell growth incubated for 72 hrs by MTT assay; assay type: functional, cell-based; conditions: SNB-75, 72 h
A-431 [21] = test: Antiproliferative activity against human A-431 cells assessed as reduction in cell growth at 100 uM incubated for 72 hrs by MTT assay relative to control; assay type: functional
Huh-7 [22] = test: Antiproliferative activity against human HuH-7 cells assessed as reduction in cell growth incubated for 72 hrs by MTT assay; assay type: functional, cell-based; conditions: Huh-7, 72 h
IGROV-1 [23] = test: Antiproliferative activity against human IGROV-1 cells assessed as reduction in cell growth incubated for 4 days by trypan blue exclusion assay; assay type: functional, cell-based; conditions: IGROV-1, 96 h; in short: as §1
C6 [24] = test: Antiproliferative activity against rat C6 cells assessed as reduction in cell growth at 100 uM incubated for 72 hrs by MTT assay relative to control; assay type: functional
[25] = Cytotoxicity against human MET5A cells assessed as effect on cell morphology at 20 ug/ml measured upto 7 days by laser scanning confocal microscopy; assay type: cell-based; conditions: 168 h, time <=7 day, dose 20 µg/ml
In short: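 Healthy mesothelial MeT-5A cells, treated or untreated, were followed over days 1, 3 and 7. Actin cytoskeleton was stained by immunofluorescence (green) and nuclei with DAPI. Morphology was examined by laser scanning confocal microscopy.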

[26] = Toxicity in Swiss mouse assessed as abnormal behavior at 5 to 100 mg/kg, ip observed after 24 hrs; assay type: organism-based; conditions: in vivo, dose 5-100 mg/kg
In short: (§2)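 Male 6-week-old Swiss mice were acclimatized 5-7 days and randomised into seven groups of 3. Six groups got a single i.p. injection at 5, 10, 25, 50, 75 or 100 mg/kg; controls were uninjected. Mice were monitored over the first 24 h, then daily for 7 days, recording mortality and behaviour.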

[27] = Toxicity in Swiss mouse assessed as abnormal appearance at 5 to 100 mg/kg, ip observed after 24 hrs; assay type: organism-based; conditions: in vivo, dose 5-100 mg/kg
[28] = Cytotoxicity against human MET5A cells assessed as effect on cell morphology at 50 ug/ml measured upto 7 days by laser scanning confocal microscopy; assay type: cell-based; conditions: 168 h, time <=7 day, dose 50 µg/ml
In short: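 MeT-5A mesothelial cells, untreated or treated up to 50 μg/mL, were stained for actin cytoskeleton by immunofluorescence with DAPI-counterstained nuclei. Morphology was examined by laser scanning confocal microscopy on days 1, 3 and 7.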

[29] = Toxicity in Swiss mouse assessed as systemic signs at 5 to 100 mg/kg, ip observed after 7 days; assay type: organism-based; conditions: in vivo, 168 h, dose 5-100 mg/kg, time 7 day
[30] = Toxicity in Swiss mouse assessed as effect on behaviour at 5 to 100 mg/kg, ip observed after 7 days; assay type: organism-based; conditions: in vivo, 168 h, dose 5-100 mg/kg, time 7 day; in short: as §2
[31] = Toxicity in Swiss mouse assessed as effect on body weight at 5 to 100 mg/kg, ip observed after 7 days; assay type: organism-based; conditions: in vivo, 168 h, dose 5-100 mg/kg, time 7 day
[32] = Toxicity in Swiss mouse assessed as death rate at 5 to 100 mg/kg, ip observed after 7 days; assay type: organism-based; conditions: in vivo, dose 5-100 mg/kg, time 7 day, read-out: Activity
In short: (§3)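 Male 6-week-old Swiss mice, acclimatized 5-7 days, randomized into seven groups of 3. Single intraperitoneal injection at 5, 10, 25, 50, 75 or 100 mg/kg; controls housed alike without injection. Mice were monitored over the first 24 h, then daily for 7 days, recording mortality and behaviour.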

[33] = Toxicity in Swiss mouse assessed as effect on food consumption at 5 to 100 mg/kg, ip observed after 7 days; assay type: organism-based; conditions: in vivo, 168 h, dose 5-100 mg/kg, time 7 day
[34] = Toxicity in Swiss mouse assessed as death rate at 5 to 100 mg/kg, ip observed after 24 hrs; assay type: organism-based; conditions: in vivo, dose 5-100 mg/kg, read-out: Activity; in short: as §3

**Q.** For NC(=O)c1ncn([C@@H]2O[C@H](CO)[C@@H](O)[C@H]2O)n1 [RIBAVIRIN], which IC50 (A-431 [1]) is on record?
**A.** 3.18 µM

**Q.** What about the inhibition at 100 µM (SNB-75 [2]) of the same compound?
**A.** 70%

**Q.** And the inhibition at 100 µM (DU-145 [3])?
**A.** 50%

**Q.** And the inhibition at 100 µM (MDA-MB-231 [4])?
**A.** 40%

**Q.** And the inhibition at 100 µM (B16-F10 [5])?
**A.** 80%

**Q.** What about the IC50 (MDA-MB-435 [6]) of the same compound?
**A.** 38.3 µM

**Q.** And the IC50 (IGROV-1 [7])?
**A.** 25 µg/mL (≈ 102 µM)

**Q.** What about the inhibition at 100 µM (MDA-MB-435 [8]) of the same compound?
**A.** 50%

**Q.** And the IC50 (IGROV-1 [9])?
**A.** 16 µg/mL (≈ 65.5 µM)

**Q.** What about the inhibition at 100 µM (Huh-7 [10]) of the same compound?
**A.** 60%

**Q.** What about the IC50 (SK-OV-3 [11]) of the same compound?
**A.** 10 µg/mL (≈ 40.9 µM)

**Q.** What about the inhibition at 100 µM (Caco-2 [12]) of the same compound?
**A.** 60%

**Q.** And the IC50 (MDA-MB-231 [13])?
**A.** > 100 µM

**Q.** And the IC50 (B16-F10 [14])?
**A.** 3.5 µM

**Q.** And the IC50 (SK-OV-3 [15])?
**A.** 9 µg/mL (≈ 36.9 µM)

**Q.** What about the IC50 (DU-145 [16]) of the same compound?
**A.** > 100 µM

**Q.** And the IC50 (Caco-2 [17])?
**A.** 34.5 µM

**Q.** What about the IC50 (C6 [18]) of the same compound?
**A.** 13.5 µM

**Q.** And the IC50 (SK-OV-3 [19])?
**A.** 10 µg/mL (≈ 40.9 µM)

**Q.** And the IC50 (SNB-75 [20])?
**A.** 18.5 µM

**Q.** What about the inhibition at 100 µM (A-431 [21]) of the same compound?
**A.** 70%

**Q.** What about the IC50 (Huh-7 [22]) of the same compound?
**A.** 53.7 µM

**Q.** What about the IC50 (IGROV-1 [23]) of the same compound?
**A.** 21 µg/mL (≈ 86 µM)

**Q.** What about the inhibition at 100 µM (C6 [24]) of the same compound?
**A.** 75%

**Q.** What about the Activity [25] of the same compound?
**A.** Non-Toxic

**Q.** What does the source list for NC(=O)c1n[nH]nc1[C@@H]1O[C@H](CO)[C@@H](O)[C@H]1O?
**A.** IC50 (A-431 [1]): 0.58 µM; inhibition at 100 µM (SNB-75 [2]): 70%; inhibition at 100 µM (DU-145 [3]): 85%; inhibition at 100 µM (MDA-MB-231 [4]): 80%; inhibition at 100 µM (B16-F10 [5]): 80%; IC50 (MDA-MB-435 [6]): 1.9 µM; Activity [26]: Non-Toxic; Activity [27]: Non-Toxic; IC50 (IGROV-1 [7]): 23 µg/mL (≈ 94.2 µM); inhibition at 100 µM (MDA-MB-435 [8]): 80%; IC50 (IGROV-1 [9]): 23.8 µg/mL (≈ 97.5 µM); Activity [28]: Non-Toxic; inhibition at 100 µM (Huh-7 [10]): 60%; Activity [29]: Non-Toxic; IC50 (SK-OV-3 [11]): 25.5 µg/mL (≈ 104 µM); inhibition at 100 µM (Caco-2 [12]): 90%; IC50 (MDA-MB-231 [13]): 9.59 µM; IC50 (B16-F10 [14]): 1.52 µM; IC50 (SK-OV-3 [15]): 24.5 µg/mL (≈ 100 µM); Activity [30]: Non-Toxic; IC50 (DU-145 [16]): 2.14 µM; Activity [31]: Non-Toxic; IC50 (Caco-2 [17]): 8.05 µM; IC50 (C6 [18]): 2.15 µM; mortality at 168 h [32]: 0%; Activity [33]: Non-Toxic; IC50 (SK-OV-3 [19]): 19 µg/mL (≈ 77.8 µM); mortality at 24 h [34]: 0%; IC50 (SNB-75 [20]): 9.38 µM; inhibition at 100 µM (A-431 [21]): 80%; IC50 (Huh-7 [22]): 22.2 µM; IC50 (IGROV-1 [23]): 22.8 µg/mL (≈ 93.4 µM); inhibition at 100 µM (C6 [24]): 85%; Activity [25]: Non-Toxic

From ChEMBL document CHEMBL4680136, “Synthesis and antitumor activities investigation of a C-nucleoside analogue of ribavirin” (Eur J Med Chem, 2020)
